Data as given in publication PMC7549103 (ACS Medicinal Chemistry Letters, 2020).

Legend:
MOLT-4 cells [1] = assay: Cellular viability assay, MOLT-4 cells; format: cell-based, human
Outline: (§1)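 MOLT-4 is used as the BCL-XL-dependent human cancer cell line, and RS4;11 as the BCL-2-dependent line. Test compounds were tested in both lines in parallel.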

RS4;11 cells = assay: Cellular viability assay, RS4; format: cell-based; settings: Homo sapiens, RS4-11, 48 h, read-out: RS4;11 EC50
Outline: as §1

[2] = Single dose pharmacokinetics in rats; format: in vivo, Sprague-Dawley rats; settings: rat, single oral dose of 5 mg/kg
eLogD7.4 = format: physicochemical; settings: pH 7.4
MOLT-4 cells [3] = settings: cytochrome c release, caspase-3/-7 activation, Annexin-V staining; cited from earlier work
GST-BCL-XL = GST-BCL-XL (Homo sapiens, UniProt Q07817); format: binding; settings: BCL-XL TR-FRET Ki ratio
[4] = Retest of activity over time; format: physicochemical

GST-BCL-XL, sequence (Q07817 whole entry): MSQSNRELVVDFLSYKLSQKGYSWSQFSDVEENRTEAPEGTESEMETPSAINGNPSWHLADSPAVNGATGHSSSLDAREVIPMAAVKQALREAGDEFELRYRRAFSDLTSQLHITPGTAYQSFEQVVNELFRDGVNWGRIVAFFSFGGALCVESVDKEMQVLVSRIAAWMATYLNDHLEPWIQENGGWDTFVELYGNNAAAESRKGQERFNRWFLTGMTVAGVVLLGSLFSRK

## Cc1c(-c2ccc(N3CCc4cccc(C(=O)Nc5nc6ccccc6s5)c4C3)nc2C(=O)O)cnn1Cc1ccccc1 [Compound 10]
MOLT-4 cells [1]; MOLT-4 (and RS4;11) cells, 10% human serum
  activity in cells (in words): low micromolar activity
RS4;11 cells
  EC50: > 5 µM
[2]
  Cmax-coverage (total drug exposure) of the cellular EC50: approximately 3 fold

## O=C(O)c1csc(N2CCc3cccc(C(=O)Nc4nc5ccccc5s4)c3C2)n1 [Compound 2]
eLogD7.4
  eLogD7.4: 3.02

## Cc1c(-c2ccc(N3CCc4cccc(C(=O)Nc5nc6ccccc6s5)c4C3)nc2C(=O)O)cnn1CC12CC3CC(CC(C3)C1)C2 [Compound 13]
MOLT-4 cells [1]; 10% HS
  in vitro efficacy against MOLT-4, fold more potent than A-1155463 (1): 20 fold
MOLT-4 cells [3]
  mechanism-based effects in MOLT-4 cells: disrupted BCL-XL:BIM complexes and induced classical features of apoptosis

## O=C(O)c1cccc(N2CCc3cccc(C(=O)Nc4nc5ccccc5s4)c3C2)n1 [Compound 3]
eLogD7.4
  chromatographic logD: 2.85

## Cc1nn(Cc2ccccc2)c(C)c1-c1ccc(N2CCc3cccc(C(=O)Nc4nc5ccccc5s4)c3C2)nc1C(=O)O [Compound 11]
GST-BCL-XL
  improvement in target affinity relative to parent 6: ~11 fold

## O=C(Nc1nc2ccccc2s1)c1cccc2c1CN(c1ccc(-c3ccn(Cc4ccccc4)c3)c(C(=O)O)n1)CC2 [Compound 5]
[4]
  stability on storage (activity upon retest over time): lost activity upon retest over time

## O=C(Nc1nc2ccccc2s1)c1cccc2c1CN(c1ccc(-c3cnn(Cc4ccccc4)c3)c(C(=O)O)n1)CC2 [Compound 6]
MOLT-4 cells [1]; Homo sapiens, MOLT-4, 48 h, read-out: MOLT-4 EC50, 10% HS, 48 hours
  EC50: > 5 µM
